Test [1] can be described thus: hit retest on RPL19A-GFP reporter strain – cell-based, S. cerevisiae, flow cytometry, cherry picks, mother/daughter gates, confirmation (AID 2270;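 active = GFP response below 50% of the DMSO control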). Conditions: 3 h, at 10 µM, stronger effect = lower value, 100 = same GFP as DMSO wells. For orientation: Flow cytometry measures light scatter and fluorescence of single cells or particles in a stream.
A short description of test [2]: yeast TOR pathway reporter LAP4-GFP change – cell-based, cherry picks, flow cytometry, mother/daughter gates, confirmation (AID 2271;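 active = GFP response above 150% of the DMSO control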;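 note: ratio of sample to DMSO plate mean so 100% equals DMSO level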). Conditions: S. cerevisiae LAP4-GFP strain, 3 h, at 10 µM, stronger effect = higher value, 100 means same as DMSO control. In a few lines:
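System: GFP-fusion yeast strain | Input: Yeast cells seeded at OD600 of 0.2 | Technique: HT flow cytometry, GFP fluorescence channel | Read-out: % GFP response vs DMSO | Dosing: Single test-compound dose, 10 µM final | Controls: Positive rapamycin (400 ng/mL), negative DMSO | Times: 3 h treatment at 30 °C with rotation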

The nature of test [3]: TOR pathway reporter MEP2-GFP, retest of hits – S. cerevisiae, flow cytometry GFP, cherry picks, confirmation (AID 2272;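 active = GFP response above 150% of the DMSO control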;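 note: ratio of well signal to plate DMSO mean so 100% equals DMSO level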). Conditions: S. cerevisiae MEP2-GFP strain, 3 h, at 10 µM, stronger effect = higher value.
The nature of test [4]: yeast AGP1-GFP fluorescence change, single-dose – cell-based, flow cytometry, S. cerevisiae, cherry picks, confirmation (AID 2273).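 Note: median GFP channel fluorescence over the whole cell population gate.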 Conditions: S. cerevisiae AGP1-GFP strain, 3 h, at 10 µM.
The nature of test [5]: TOR pathway CIT2 reporter hit retest – S. cerevisiae, GFP fusion, cherry picks, mother/daughter gates, confirmation (AID 2274). The following applies: S. cerevisiae CIT2-GFP strain, flow cytometry, 3 h, at 10 µM, stronger effect = higher value.
The mark [6] stands for this setting: measured here: daughter cell gate.
The mark [7] stands for this setting: measured here: mother cell gate.
Where [8] appears, read: measured here: daughter cell gate response.
Where [9] appears, read: measured here: mother cell gate response.

The structures appear in SMILES notation. The source made the active and inactive calls.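 Rule for the calls, unless noted: active = GFP response above 150% of the DMSO level; inconclusive = fewer than 70 events counted for a yeast strain; inactive = the rest.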

As for `COc1ccccc1N1C(=O)CC(Sc2nccc(C)n2)C1=O` (centres undefined), the GFP response vs DMSO was 101% (inactive) in test [1], 98.6% in test [1] (setting [6]), 102% in test [1] (setting [7]) and 99% (inactive) in test [3]. In addition, the GFP response relative to DMSO was 95.7% (inactive) in test [2], 95.9% in test [2] (setting [8]) and 95.2% in test [2] (setting [9]). Moreover, the GFP response, % of DMSO in test [4] is 99.6% (inactive); in test [5], 98.8% (inactive); in test [5] (setting [6]), 93.8%; in test [5] (setting [7]), 99.3%.
Regarding `Cc1ccc(NC(=O)COc2ccc(Br)cc2C)cc1`, the GFP response vs DMSO is 99.5% (inactive) in test [1], 97.3% in test [1] (setting [6]), 100% in test [1] (setting [7]) and 104% (inactive) in test [3]. Further, the values for the GFP response relative to DMSO in test [2], in test [2] (setting [8]) and in test [2] (setting [9]) were 107% (inactive), 102% and 104%, respectively. The GFP response, % of DMSO in test [4] was 96.7% (inactive); in test [5] it was 97.8% (inactive); in test [5] (setting [6]), 98.3%; in test [5] (setting [7]) it was 95.6%.
Take `Cc1cc(C)c2c(c1)/C(=C/C(=O)c1ccc(Br)s1)C(=O)N2`: the GFP response vs DMSO in test [1] was 104% (inactive); in test [1] (setting [6]), 102%; in test [1] (setting [7]), 103%; in test [3], 105% (inactive). The GFP response relative to DMSO in test [2] was 99.5% (inactive); in test [2] (setting [8]) it was 101%; in test [2] (setting [9]) it was 102%. Besides, the GFP response, % of DMSO in test [4] was 97.8% (inactive); in test [5], 94.4% (inactive); in test [5] (setting [6]), 93.8%; in test [5] (setting [7]), 94.4%.
`Cc1cccc(NC(c2ccc(C)s2)c2ccc3ccc(C)nc3c2O)n1` (centres undefined): the GFP response vs DMSO in test [1] was 108% (inactive); in test [1] (setting [6]), 120%; in test [1] (setting [7]), 98.6%; in test [3] it was 114% (inactive). In addition, the GFP response relative to DMSO in test [2] was 140% (inactive); in test [2] (setting [8]) it was 141%; in test [2] (setting [9]), 134%. The GFP response, % of DMSO in test [4] was 94.9% (inactive); in test [5], 109% (inactive); in test [5] (setting [6]), 121%; in test [5] (setting [7]), 94.4%.
Turning to `COc1ccc(N2C(=O)CC(Sc3ncn[nH]3)C2=O)c(OC)c1` (centres undefined), the GFP response vs DMSO was 107% (inactive) in test [1], 112% in test [1] (setting [6]), 102% in test [1] (setting [7]) and 110% (inactive) in test [3]. Besides, the GFP response relative to DMSO was 172% (active) in test [2], 161% in test [2] (setting [8]) and 167% in test [2] (setting [9]). The GFP response, % of DMSO in test [4] is 102% (inactive); in test [5], 109% (inactive); in test [5] (setting [6]), 115%; in test [5] (setting [7]), 101%.
With `O=C1C(Cl)=C(Nc2ccccc2O)C(=O)N1CCc1ccccc1`, the GFP response vs DMSO in test [1] is 98% (inactive); in test [1] (setting [6]), 97.8%; in test [1] (setting [7]), 97.9%; in test [3], 112% (inactive). Also, the GFP response relative to DMSO in test [2] is 103% (inactive); in test [2] (setting [8]), 101%; in test [2] (setting [9]) it was 104%. Further, the GFP response, % of DMSO in test [4] was 104% (inactive); in test [5], 106% (inactive); in test [5] (setting [6]), 104%; in test [5] (setting [7]) it was 104%.
With `COc1ccc(C(=O)c2no[n+]([O-])c2C(=O)c2ccc(OC)cc2)cc1`, the GFP response vs DMSO in test [1] was 90.1% (inactive); in test [1] (setting [6]), 83.3%; in test [1] (setting [7]) it was 86.6%; in test [3], 94.1% (inactive). Further, the GFP response relative to DMSO was 149% (inactive) in test [2], 134% in test [2] (setting [8]) and 153% in test [2] (setting [9]). Also, the GFP response, % of DMSO in test [4] was 92.9% (inactive); in test [5], 82.6% (inactive); in test [5] (setting [6]), 77.1%; in test [5] (setting [7]) it was 73.6%.
As to `CCCc1nnc(NC(=O)c2nc(S(=O)(=O)Cc3ccc(C)cc3)ncc2Cl)s1`, the GFP response vs DMSO is 98.9% (inactive) in test [1], 97.6% in test [1] (setting [6]), 94% in test [1] (setting [7]) and 103% (inactive) in test [3]. The GFP response relative to DMSO in test [2] is 106% (inactive); in test [2] (setting [8]), 102%; in test [2] (setting [9]) it was 104%. Further, the GFP response, % of DMSO in test [4] was 103% (inactive); in test [5], 112% (inactive); in test [5] (setting [6]) it was 106%; in test [5] (setting [7]), 108%.
With `COc1ccc(N=Nc2ccc(O)c3ncccc23)cc1`, the GFP response vs DMSO was 99.5% (inactive) in test [1], 100% in test [1] (setting [6]), 98.8% in test [1] (setting [7]) and 116% (inactive) in test [3]. The GFP response relative to DMSO in test [2] was 199% (active); in test [2] (setting [8]), 189%; in test [2] (setting [9]), 200%. The GFP response, % of DMSO in test [4] was 94.5% (inactive); in test [5], 109% (inactive); in test [5] (setting [6]), 113%; in test [5] (setting [7]), 103%.
For the molecule `CCN(CC)CCCN(C(=O)c1ccc(Br)cc1)c1nc(-c2ccc(OC)cc2)cs1`, the GFP response vs DMSO was 96.5% (inactive) in test [1], 97.3% in test [1] (setting [6]), 96.9% in test [1] (setting [7]) and 101% (inactive) in test [3]. Moreover, the GFP response relative to DMSO in test [2] was 95.3% (inactive); in test [2] (setting [8]), 99%; in test [2] (setting [9]), 94.4%. Further, the GFP response, % of DMSO in test [4] is 97.9% (inactive); in test [5], 95.8% (inactive); in test [5] (setting [6]), 95.8%; in test [5] (setting [7]), 98.2%.
Take `O=C(N/N=C/c1ccc(Cl)cc1Cl)c1cccc(F)c1`: the GFP response vs DMSO in test [1] was 97% (inactive); in test [1] (setting [6]) it was 92.7%; in test [1] (setting [7]), 97.3%; in test [3] it was 103% (inactive). For the same molecule, the GFP response relative to DMSO in test [2] was 104% (inactive); in test [2] (setting [8]), 98.2%; in test [2] (setting [9]), 109%. The GFP response, % of DMSO in test [4] was 101% (inactive); in test [5] it was 86% (inactive); in test [5] (setting [6]), 84.1%; in test [5] (setting [7]), 84.8%.
For `Cc1cccc(/C=C/c2onc(C)c2[N+](=O)[O-])n1`, the GFP response vs DMSO was 99.9% (inactive) in test [1], 99.5% in test [1] (setting [6]), 96.6% in test [1] (setting [7]) and 100% (inactive) in test [3]. Moreover, the GFP response relative to DMSO in test [2] is 146% (inactive); in test [2] (setting [8]) it was 137%; in test [2] (setting [9]) it was 147%. Further, the GFP response, % of DMSO was 94.3% (inactive) in test [4], 87.4% (inactive) in test [5], 91.5% in test [5] (setting [6]) and 82.6% in test [5] (setting [7]).
As for `O=C(O)C1CCN(S(=O)(=O)c2ccc(Oc3ccccc3)cc2)CC1`, the GFP response vs DMSO in test [1] is 98% (inactive); in test [1] (setting [6]), 98.3%; in test [1] (setting [7]), 98.8%; in test [3] it was 104% (inactive). Also, the results for the GFP response relative to DMSO in test [2], in test [2] (setting [8]) and in test [2] (setting [9]) were 97.7% (inactive), 97.9% and 96.5%, respectively. Besides, the GFP response, % of DMSO in test [4] was 96.7% (inactive); in test [5], 99.3% (inactive); in test [5] (setting [6]) it was 100%; in test [5] (setting [7]), 98%.
Turning to `CC(C)c1nnc(NC(=O)c2nc(S(=O)(=O)Cc3ccccc3)ncc2Cl)s1`, the GFP response vs DMSO in test [1] was 98.5% (inactive); in test [1] (setting [6]), 101%; in test [1] (setting [7]), 95.4%; in test [3], 106% (inactive). The GFP response relative to DMSO is 102% (inactive) in test [2], 101% in test [2] (setting [8]) and 100% in test [2] (setting [9]). Further, the GFP response, % of DMSO was 102% (inactive) in test [4], 100% (inactive) in test [5], 99.3% in test [5] (setting [6]) and 99.3% in test [5] (setting [7]).

Source of the values: PubChem BioAssay.
